Test [1] deals with MCF7. Briefly: Cytotoxicity against human MCF7 cells assessed as reduction in cell viability after 24 hrs by MTT assay. It is filed as functional, cell-based. The note with it: MCF7, 24 h. A digest of the protocol:
(§1)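 15,000 exponential-phase cells per well were seeded and incubated 24 h, then exposed to a range of test concentrations. Medium alone served as the negative control and doxorubicin as the positive control. MTT (5 mg/mL stock) was added for a further 4 h, and the formazan was dissolved in DMSO. Percent inhibition versus control was calculated, and IC50 was taken from the dose–inhibition curve. Each experiment was run three times.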
(Tetrazolium assays rely on reduction of a dye to a coloured formazan, in cell work by metabolically active cells.)

Another test relates to A549. The test is described as follows: Cytotoxicity against human A549 cells assessed as reduction in cell viability after 24 hrs by MTT assay. It is filed as functional, cell-based. The settings on record: A549, 24 h. A digest of the protocol:
as §1

For a further test, the system named is HT-29. The test is described as follows: Cytotoxicity against human HT-29 cells assessed as reduction in cell viability after 24 hrs by MTT assay. It is filed as functional, cell-based. The settings on record: HT-29, 24 h. A digest of the protocol:
as §1

The nature of test [2]: Cytotoxicity against human HT1080 cells assessed as reduction in cell viability after 24 hrs by MTT assay. It is filed as functional, cell-based. The note with it: HT-1080, 24 h. An outline of the steps: as §1
Test [3] relates to MCF7. Briefly: Ratio of doxorubicin IC50 to compound IC50 for human MCF7 cells assessed as reduction in cell viability after 24 hrs by MTT assay. It is filed as functional.

Molecules are shown by their SMILES.

By IC50 is commonly meant the midpoint of a concentration-inhibition curve. `Cc1cccc(-c2nnc(C(NCc3ccccc3)c3ccc[nH]3)o2)c1` (stereo not drawn): the IC50 is 480 µM in the test on MCF7 [1], 430 µM in the test with A549, 202 µM in the test with HT-29 and 311 µM in test [2].
In the case of `COc1ccc(-c2nnc(C(NCc3ccccc3)c3ccc[nH]3)o2)c(OC)c1` (stereo not drawn), the IC50 is 471 µM in the test on MCF7 [1], 296 µM with A549, 392 µM in the test with HT-29 and 418 µM in test [2].
For the compound `Fc1cc(-c2nnc(C(NCc3ccccc3)c3ccc[nH]3)o2)c(Cl)cc1Cl` (stereo not drawn), the IC50 with MCF7 [1] was 21.7 µM; in the test on A549, 27.5 µM; in the test on HT-29, 20 µM; in test [2] it was 25.6 µM.
In the same order, the values of `c1ccc(CNC(c2ccc[nH]2)c2nnc(-c3ccccc3)o2)cc1` (stereo not drawn) are 216 µM, 187 µM, 198 µM and 231 µM.
On to `COc1ccc(-c2nnc(C(NCc3ccc(F)cc3)c3ccc[nH]3)o2)cc1` (stereo not drawn), for which the IC50 stood at 28.9 µM with MCF7 [1], 52.8 µM in the test with A549, 39.4 µM with HT-29 and 14.7 µM in test [2].
Regarding `Cc1ccc(CNC(c2ccc[nH]2)c2nnc(-c3ccc(Br)cc3)o2)cc1` (stereo not drawn), the IC50 with MCF7 [1] worked out at 4.3 µM; with A549, 53.9 µM; with HT-29, 49.5 µM; in test [2], 51.9 µM. For the same compound, in the test with MCF7 [3], the “Ratio IC50” value came out at 4.
With `COc1ccccc1CNC(c1ccc[nH]1)c1nnc(-c2ccccc2)o1` (stereo not drawn), the IC50 is 441 µM in the test on MCF7 [1], 362 µM in the test on A549, 392 µM in the test on HT-29 and 278 µM in test [2].
For `COc1ccc(CNC(c2ccc[nH]2)c2nnc(-c3ccccc3)o2)cc1` (stereo not drawn), the IC50 with MCF7 [1] was found to be 142 µM; with A549 it was 278 µM; in the test on HT-29, 286 µM; in test [2] it was 175 µM.
Turning to `COc1cccc2c1C(=O)c1c(O)c3c(c(O)c1C2=O)C[C@@](O)(C(=O)CO)C[C@@H]3O[C@H]1C[C@H](N)[C@H](O)[C@H](C)O1` [DOXORUBICIN], the 50% inhibitory concentration (IC50) is 16.9 µM in the test on MCF7 [1], 13.6 µM in the test with A549, 16 µM in the test on HT-29 and 15.4 µM in test [2].
In the same order, the values of `Clc1ccc(-c2nnc(C(NCc3ccccc3)c3ccc[nH]3)o2)cc1` (stereo not drawn) are 46.2 µM, 73.8 µM, 54.5 µM and 41 µM.
In the same order, the values of `Clc1cccc(-c2nnc(C(NCc3ccc(Cl)c(Cl)c3)c3ccc[nH]3)o2)c1` (stereo not drawn) are 19 µM, 13.3 µM, 18 µM and 25.1 µM.
In the same order, the values of `Clc1cccc(-c2nnc(C(NCc3ccccc3)c3ccc[nH]3)o2)c1` (stereo not drawn) are 56.7 µM, 62.2 µM, 48.3 µM and 41.1 µM.
`Brc1ccc(-c2nnc(C(NCc3ccccc3)c3ccc[nH]3)o2)cc1` (stereo not drawn): the IC50 stood at 96.6 µM with MCF7 [1], 87.2 µM in the test on A549, 58.3 µM with HT-29 and 70.6 µM in test [2].
Regarding `Clc1ccc(-c2nnc(C(NCc3ccccc3)c3ccc[nH]3)o2)cc1Cl` (stereo not drawn), the IC50 was found to be 13.9 µM with MCF7 [1], 25.5 µM in the test on A549, 41.7 µM with HT-29 and 15.2 µM in test [2].
In the case of `COc1ccc(-c2nnc(C(NCc3ccccc3)c3ccc[nH]3)o2)cc1` (stereo not drawn), the IC50 in the test on MCF7 [1] worked out at 460 µM; in the test on A549, 326 µM; in the test with HT-29 it was 344 µM; in test [2], 170 µM.
With `COc1ccc(CNC(c2ccc[nH]2)c2nnc(-c3cccc(Cl)c3)o2)cc1` (stereo not drawn), the IC50 in the test on MCF7 [1] came to 41.7 µM; in the test on A549 it was 77.5 µM; in the test with HT-29 it was 95.6 µM; in test [2], 84.6 µM.
As to `Clc1ccc(CNC(c2ccc[nH]2)c2nnc(-c3ccc(Br)cc3)o2)cc1Cl` (stereo not drawn), the half-maximal inhibitory concentration (IC50) with MCF7 [1] is 31 µM; in the test with A549, 17.3 µM; in the test on HT-29 it was 20 µM; in test [2], 45.3 µM.
On to `Cc1ccc(-c2nnc(C(NCc3ccccc3)c3ccc[nH]3)o2)cc1` (stereo not drawn), for which the IC50 with MCF7 [1] was 1120 µM; in the test on A549 it was 744 µM; in the test on HT-29 it was 249 µM; in test [2], 909 µM.
